Assay outcomes from PubChem BioAssay.
ABCG2 inh: inhibitors of human ABCG2 transporter, ABCB1 counter-screen; IgMXP3 cells, JC-1 efflux, flow cytometry; Q9UNQ0; inhibition, % at 6.6 µM; hit rate 0.1% among 190,000; AID 1325;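 active = inhibition above 80%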;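 note: 0% = DMSO and 100% = nicardipine control wells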
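Assay system – ABCG2 IgMXP3 and barcoded ABCB1 CCRF-Adr cell mix · Input – 3 million cells/mL in well · Reagent – JC-1 fluorescent substrate · Compound – single test compound dose, 6.6 µM final · Timing – 10 min exposure at 25 °C with rotation, no wash · Detection – flow cytometry of retained JC-1 fluorescence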
ABCB6 inh 2: inhibitors of human ABC transporter ABCB6 | AID 602162 | fluorescence ratio to DMSO, % at 10 µM | K562-ABCB6 porphyrin accumulation, flow cytometry, 1 h; hits give low values | hit rate 0.19% among 360,000;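 active = fluorescence ratio to DMSO below 75%, the collection mean minus 3 SD; inconclusive = too few cells collected in the well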;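 note: signal is porphyrin accumulated inside mitochondria; 100% equals median channel fluorescence of DMSO control wells; lower ratio means ABCB6 inhibition with less porphyrin fluorescence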
p97 ATPase inh: inhibitors of human p97 ATPase; P55072; recombinant p97 ATPase, Kinase-Glo ATP luminescence, 3 h; inhibition, % at 8 µM; hit rate 0.42% among 220,000; AID 1481; in the data active = inhibition above about 15%;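 note: 0% = DMSO vehicle and 100% = wells lacking enzyme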
HSV augment: increases HSV replication in cells. HSV replication augmentation in cells, fold increase. maximum fold increase. hit rate 0.005% among 220,000; in the data active = maximum fold increase above about 1.5; inconclusive = no clear call, values can overlap the other calls; tested in PC3 cells
ABCB1 block: human ABCB1 inhibition, ABCG2 as counter-screen; P08183; CCRF-Adr cells, JC-1 efflux, flow cytometry; inhibition, % at 6.6 µM; hit rate 0.067% among 190,000; AID 1326; in the data active = inhibition above about 40%;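 note: 0% = vehicle and 100% = reference inhibitor; higher value means more JC-1 retained so stronger ABCB1 efflux block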
Target sequence (P08183 whole entry, looked up): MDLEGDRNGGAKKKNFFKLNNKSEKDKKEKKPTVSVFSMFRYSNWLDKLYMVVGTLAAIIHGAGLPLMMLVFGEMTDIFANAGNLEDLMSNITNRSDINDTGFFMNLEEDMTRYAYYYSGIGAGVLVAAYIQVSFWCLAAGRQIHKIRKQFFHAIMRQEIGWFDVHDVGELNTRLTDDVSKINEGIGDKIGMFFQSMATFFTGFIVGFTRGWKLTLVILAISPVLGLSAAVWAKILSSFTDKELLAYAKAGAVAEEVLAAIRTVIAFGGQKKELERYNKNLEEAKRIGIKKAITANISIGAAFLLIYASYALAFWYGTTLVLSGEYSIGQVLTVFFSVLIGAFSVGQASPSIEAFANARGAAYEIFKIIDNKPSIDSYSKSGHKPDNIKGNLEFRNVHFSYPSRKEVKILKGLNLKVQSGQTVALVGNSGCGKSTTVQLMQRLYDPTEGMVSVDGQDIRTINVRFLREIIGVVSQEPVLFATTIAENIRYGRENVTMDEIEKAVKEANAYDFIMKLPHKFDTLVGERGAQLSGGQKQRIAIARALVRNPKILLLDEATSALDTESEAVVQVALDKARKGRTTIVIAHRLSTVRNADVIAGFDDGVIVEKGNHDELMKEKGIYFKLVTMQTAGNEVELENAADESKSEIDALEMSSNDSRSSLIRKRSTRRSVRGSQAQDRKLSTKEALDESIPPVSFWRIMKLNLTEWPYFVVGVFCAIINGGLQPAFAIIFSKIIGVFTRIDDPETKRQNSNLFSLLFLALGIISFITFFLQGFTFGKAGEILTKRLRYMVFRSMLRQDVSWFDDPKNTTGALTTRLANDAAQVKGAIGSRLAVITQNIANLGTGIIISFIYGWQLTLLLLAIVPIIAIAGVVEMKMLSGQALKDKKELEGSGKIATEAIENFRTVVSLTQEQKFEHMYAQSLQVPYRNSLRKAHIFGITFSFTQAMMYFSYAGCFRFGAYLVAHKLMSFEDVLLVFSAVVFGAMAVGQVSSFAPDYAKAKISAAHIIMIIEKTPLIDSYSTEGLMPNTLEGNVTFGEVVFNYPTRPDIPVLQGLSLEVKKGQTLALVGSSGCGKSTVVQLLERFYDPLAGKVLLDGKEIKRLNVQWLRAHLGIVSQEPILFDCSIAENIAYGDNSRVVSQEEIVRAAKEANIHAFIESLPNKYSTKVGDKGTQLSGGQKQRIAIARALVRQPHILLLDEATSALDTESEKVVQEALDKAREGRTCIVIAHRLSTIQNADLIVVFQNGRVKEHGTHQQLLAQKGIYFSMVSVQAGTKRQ
Rad51 HR inh: blocks human Rad51 in homologous recombination; Q06609; hRad51 DNA strand exchange, fluorescence dequenching; inhibition, % at 10 µM; hit rate 0.085% among 200,000;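 active = inhibition above 40% at the single screening dose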;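 note: 0% = DMSO control wells and 100% = blanks with heterologous ssDNA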
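material = hRad51 filaments on single-stranded DNA | reagent = Donor/quencher-labelled 47-bp dsDNA substrate | compound = 10 µM final, single point | schedule = strand-exchange reaction 15 min at room temperature | measured by = fluorescein emission 520 nm, excitation 485 nm | read-out basis = % inhibition versus plate control and blank means | benchmarks = plate controls and plate blanks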
p97 confirm: confirmation of human p97 ATPase inhibitors | shares compounds with p97 ATPase inh | hit rate 44% among 760 | AID 1517 | recombinant p97 ATPase, Kinase-Glo ATP luminescence | inhibition, % at 8 µM;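 active = percent inhibition of p97 ATPase above a set limit, the primary screen's mean plus 3 SD, cut at about 15% in these data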;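 note: 0% = DMSO wells and 100% = wells lacking p97 protein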
The depositor's hits bear a star. An excerpt weighted towards active compounds, which were near 0.55% of everything screened.

`CC(=O)NCCC(=O)Nc1ccc(C(N)=O)cc1` gave ABCG2 inh 1, ABCB6 inh 2 90, p97 ATPase inh 23*, HSV augment inactive, ABCB1 block 1, Rad51 HR inh 2 and p97 confirm 7.
`COCCn1c(N2CCN(c3ccc(OC)cc3)CC2)nc2c1c(=O)[nH]c(=O)n2C` gave ABCG2 inh 2, ABCB6 inh 2 94, p97 ATPase inh 6, HSV augment inactive, ABCB1 block 0 and Rad51 HR inh 5.
CCCCn1c(NC(C)=O)c(C#N)c2nc3ccccc3nc21 was read as ABCG2 inh 8, ABCB6 inh 2 102, p97 ATPase inh 30*, HSV augment inactive, ABCB1 block 1, Rad51 HR inh 6 and p97 confirm 4.
For CC1(C(=O)NS(=O)(=O)c2ccc(Cl)cc2)CCN1C(=O)CCC1CCCC1 (centres undefined) the results were ABCB6 inh 2 95.
CCOC(=O)CC(C#N)c1c[nH]c2ccccc12 (centres undefined) was read as ABCG2 inh 2, ABCB6 inh 2 96, p97 ATPase inh 16*, HSV augment inactive, ABCB1 block 0, Rad51 HR inh 2 and p97 confirm 9.
Cc1cccc(NC(=O)C2C(c3ccccc3)C2(Cl)Cl)c1 (centres undefined) was read as ABCG2 inh 4, ABCB6 inh 2 94, p97 ATPase inh 19*, HSV augment inactive, ABCB1 block 1, Rad51 HR inh 2 and p97 confirm 37*.
For O=c1[nH]c(S)c(/C=C2\C=Nc3ccccc32)s1 the results were ABCB6 inh 2 153, p97 ATPase inh 22*, HSV augment inconclusive, Rad51 HR inh -47 and p97 confirm 16*.
`Cc1oc2c(c1C(=O)c1ccccc1)C(=O)C(=O)c1ccccc1-2` gave ABCG2 inh 5, ABCB6 inh 2 104, p97 ATPase inh 31*, HSV augment inactive, ABCB1 block 1, Rad51 HR inh -2 and p97 confirm 29*.
Cc1ccccc1-c1cc(=O)c2c(O)cccc2o1 was read as ABCB6 inh 2 97, HSV augment inactive and Rad51 HR inh -9.
CC(=O)Nc1ccc(S(=O)(=O)N[C@@H](C)C(=O)OCC(=O)Nc2ccc3c(c2)OCCO3)cc1 was read as ABCB6 inh 2 104.
Screening C#CCOCCOCCOCCNc1nc(N2CCN(C(=O)[C@H](Cc3ccc(O)cc3)n3cc([C@@H](N)CC(C)C)nn3)CC2)nc(N2CCN(C(=O)[C@H](Cc3cc4ccccc4[nH]3)n3cc([C@@H](N)CC(C)C)nn3)CC2)n1 returned ABCG2 inh 1, p97 ATPase inh 20*, HSV augment inactive, ABCB1 block 0, Rad51 HR inh -3 and p97 confirm 13.
For Cc1cc(/C=N/NC(N)=S)c(O)c(/C=N/NC(N)=S)c1 the results were ABCB6 inh 2 105, p97 ATPase inh 19*, HSV augment inconclusive, Rad51 HR inh -102 and p97 confirm 20*.
CCC(C)c1ccc(C2C3=C(Nc4nc(N)[nH]c(=O)c42)c2ccccc2C3=O)cc1 (centres undefined) was read as ABCB6 inh 2 116, p97 ATPase inh 15*, HSV augment inactive, Rad51 HR inh -6 and p97 confirm 5.
Screening S=C(Nc1ccc(Cl)cc1)Nc1cccc2cnccc12 returned ABCG2 inh 15, ABCB6 inh 2 98, p97 ATPase inh 18*, HSV augment inactive, ABCB1 block 1 and p97 confirm 5.
C[C@H](NC(=O)[C@@H]1CCCN1C(=O)[C@@H]1CCCN1)c1ccccc1 was read as ABCB6 inh 2 91.
For C=CC(=O)N=c1sc2ccccc2n1-c1ccccc1 the results were ABCG2 inh 0, ABCB6 inh 2 102, p97 ATPase inh 18*, HSV augment inactive, ABCB1 block 0, Rad51 HR inh -5 and p97 confirm 17*.
`COc1cccc(-c2nc3nc(C)cc(C)n3c2Nc2c(C)cccc2C)c1` gave ABCB6 inh 2 277.
COc1ncnc2c1ncn2CCCN(C)CCc1ccccn1 was read as ABCB6 inh 2 98.
